These results are taken from ChEMBL document CHEMBL1125515, “DNA-directed alkylating agents. 5. Acridinecarboxamide derivatives of (1,2-diaminoethane)dichloroplatinum(II)” (J Med Chem, 1992).

pIC50: −log10 of the molar value.

Experiment [1] in a line: In Vitro evaluation for the growth inhibition of Subline (P388/AMSA) Leukemia cell lines. The experiment is classed as functional, cell-based, Mus musculus. Put shortly:
(§1)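 Cells were continuously exposed to drug for 72 h in 96-well cultures. IC50 is the drug concentration (μM) inhibiting cell growth by 50%. Determinations were run in triplicate.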

Experiment [2] in a line: In Vitro evaluation for the growth inhibition of Subline (P388/CP) Leukemia cell lines. Type of experiment: functional, cell-based, Mus musculus. Put shortly: as §1
Experiment [3] has as its system Mus musculus. In words: Compound was treated in vivo for percent increase in life span of treated animals (optimal dose 20 mg/kg, ip) compared with […]/W bearing control animals. The experiment is classed as functional.
In a further experiment the test system is P388. The experiment is described as follows: In Vitro evaluation for the growth inhibition of Wildtype P388 Leukemia cell lines. The experiment is classed as functional, cell-based. The conditions noted are these: Mus musculus. The procedure, abridged: as §1
The test system of experiment [4] is Mus musculus. The experiment is described as follows: Compound was treated in vivo for percent increase in life span of treated animals (optimal dose 30 mg/kg, ip) compared with […]/W bearing control animals. The experiment is classed as functional.
Experiment [5] concerns Mus musculus. In words: Compound was treated in vivo for percent increase in life span of treated animals (optimal dose 5.3 mg/kg, ip) compared with P338/W bearing control animals. The experiment is classed as functional, organism-based. Details: dose 5.3 mg/kg. The conditions noted are these: at 5.3 mg/kg.
Experiment [6] relates to Mus musculus. The experiment is described as follows: Compound was treated in vivo for percent increase in life span of treated animals (optimal dose 5.5 mg/kg, ip) compared with P338/W bearing control animals. Type of experiment: functional, organism-based. More on the design: dose 5.5 mg/kg. The conditions noted are these: at 5.5 mg/kg.
Experiment [7] concerns Mus musculus. In words: Compound was treated in vivo for percent increase in life span of treated animals (optimal dose 13.3 mg/kg, ip) compared with […]/W bearing control animals. Type of experiment: functional, organism-based. Details: dose 13.3 mg/kg. Particulars: at 13.3 mg/kg.
Experiment [8] concerns Mus musculus. In words: Compound was treated in vivo for percent increase in life span of treated animals (optimal dose 13.3 mg/kg) compared with […]/CP bering control animals. Particulars: at 13.3 mg/kg. More on the design: dose 13.3 mg/kg. Type of experiment: functional, organism-based.
Experiment [9] deals with Mus musculus. In words: Compound was treated in vivo for percent increase in life span of treated animals (optimal dose 100 mg/kg, ip) compared with […]/W bearing control animals. Type of experiment: functional.
Experiment [10] concerns Mus musculus. The experiment is described as follows: Compound was treated in vivo for percent increase in life span of treated animals (optimal dose 45 mg/kg, ip) compared with […]/W bearing control animals. Type of experiment: functional.
Experiment [11] concerns Mus musculus. In words: Compound was treated in vivo for percent increase in life span of treated animals (optimal dose 65 mg/kg, ip) compared with P338/W bearing control animals. Type of experiment: functional.

Consider `Cl.NCCNCCCCCCNC(=O)c1cccc2cc3ccccc3nc12`, for which the pIC50 in experiment [1] (Mus musculus) was 5.96; in experiment [2] (Mus musculus), 6.46; with P388 it was 6.29. Moreover, the Increase in life-span with Mus musculus [3] is on record as 23%.

`Cl.NCCNCCCNC(=O)c1cccc2cc3ccccc3nc12`: the negative-log IC50 (pIC50) in experiment [1] (Mus musculus) is 5.80; in experiment [2] (Mus musculus), 6.23; in the experiment on P388, 6.13. In the experiment on Mus musculus [4], the Increase in life-span is 64%.

Turning to CISPLATIN [listing 1 of 2 here], the Increase in life-span was 120% in the experiment with Mus musculus [5] and below 20% in the experiment on Mus musculus [6].

Take “DICHLORO(ETHYLENEDIAMINE) PLATINUM (II) [listing 1 of 2 here]”: the pIC50 in experiment [2] is 5.99.

Take CISPLATIN [listing 2 of 2 here]: the values for the negative-log IC50 (pIC50) in experiment [1] and in experiment [2] were 5.26 and 5.28, respectively.

Turning to “DICHLORO(ETHYLENEDIAMINE) PLATINUM (II) [listing 2 of 2 here]”, the figures for the Increase in life-span with Mus musculus [7] and in the experiment with Mus musculus [8] were 70% and below 20%, respectively.

As to `Cl.NCCNCCCNC(=O)c1ccc2nc3ccccc3cc2c1`, the pIC50 is 5.31 in experiment [2] (Mus musculus) and 5.42 with P388. The same compound gave an Increase in life-span in the experiment on Mus musculus [9] below 20%.

As to `Cl.NCCNCCCCCCNC(=O)c1ccc2nc3ccccc3cc2c1`, the pIC50 is 5.42 in experiment [2] (Mus musculus) and 5.44 in the experiment on P388. Besides, the Increase in life-span in the experiment with Mus musculus [9] was below 20%.

With `Cl.NCCNCCCNC(=O)c1cccc2c(N)c3ccccc3nc12`, the pIC50 in [1] (Mus musculus) is 6.06; in experiment [2] (Mus musculus), 5.59; in the experiment with P388 it was 5.51. The Increase in life-span with Mus musculus [10] was found to be 45%.

With `Cl.NCCNCCCCCCNC(=O)c1cccc2c(N)c3ccccc3nc12`, the negative logarithm of the IC50 (pIC50) in experiment [2] (Mus musculus) was 5.64; in the experiment on P388 it was 5.28. In the experiment with Mus musculus [11], this compound registered an Increase in life-span below 20%.

One may read the pIC50 as the IC50 on a negative log10 scale, so that one unit is a factor of ten.
